Screening results (PubChem)
Shown are actives, neighbours in structure and some others; about 1.1% of the full set was active somewhere.
G6PDH counter-1 – L. mesenteroides G6PDH inhibitors, counter-screen for G6PDH-coupled screening assays, biochemical, Leuconostoc mesenteroides enzyme; inhibition, % at 5 µM; Purified L. mesenteroides G6PDH, diaphorase/resazurin coupled fluorescence, 45 min; glucose-6-phosphate dehydrogenase [Leuconostoc mesenteroides]; 200,000 compounds, 0.12% hits; in the data active = inhibition above about 50%
TbHK1 inh – Trypanosoma brucei hexokinase 1 inhibitors, primary screen, biochemical, G6PDH-coupled NADH absorbance, MLSCN library. hexokinase 1 [Trypanosoma brucei]. recombinant TbHK1, G6PDH-coupled NADH A340. inhibition, % at 10 µM. 220,000 compounds, 0.11% hits. AID 1430, 2008;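 active = inhibition of 50% or more in the single-dose primary screen; inactive = inhibition below 50%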
PMI act – activators of human PMI, primary screen, biochemical, fluorescence intensity, near-Km mannose 6-phosphate; Mannose-6-phosphate isomerase (Homo sapiens), P34949; purified human PMI, coupled resazurin fluorescence, 20 min; stronger effect = higher value; 1 = vehicle control, 0 substrate-free wells; activation factor at 20 µM; 190,000 compounds, 0.005% hits; AID 1214, 2008;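 active = activation factor of 2 or more at 20 µM, relative to plate controls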
Target sequence (P34949 whole entry, looked up): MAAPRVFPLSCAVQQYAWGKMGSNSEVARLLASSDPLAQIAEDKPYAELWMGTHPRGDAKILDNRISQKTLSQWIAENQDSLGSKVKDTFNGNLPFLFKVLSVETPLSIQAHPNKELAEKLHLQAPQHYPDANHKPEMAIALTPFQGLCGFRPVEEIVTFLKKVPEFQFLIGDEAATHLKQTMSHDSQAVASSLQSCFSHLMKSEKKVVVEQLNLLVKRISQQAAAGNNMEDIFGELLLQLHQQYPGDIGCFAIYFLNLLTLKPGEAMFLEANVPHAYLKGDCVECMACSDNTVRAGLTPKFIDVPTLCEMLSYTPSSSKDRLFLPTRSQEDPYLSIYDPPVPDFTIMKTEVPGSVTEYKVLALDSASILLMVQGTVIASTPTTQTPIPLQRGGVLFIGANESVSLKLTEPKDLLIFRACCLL
Diaph act CS – compounds boosting diaphorase resazurin reduction – biochemical, uHTS, resorufin fluorescence, counter-screen for diaphorase-coupled primary assays, primary screen | Diaphorase/resazurin coupled assay, 16 min; stronger effect = higher value; 1 = vehicle wells, 0 = NADH-free wells | activation factor at 20 µM | 190,000 compounds, 0.005% hits;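 active = diaphorase activity raised at least twofold by the compound at 20 µM; inactive = activation factor below 2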
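Material: Purified diaphorase enzyme from Clostridium kluyveri | Buffer or medium: 50 mM HEPES pH 7.4 with 4.542 mM MgCl2, 0.005% Tween 20 | Times: 16 min enzyme reaction, ambient temperature | Signal: Red resorufin fluorescence at 544/590 nm excitation/emission | Measure: Increased resorufin signal from activators or reducing compounds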
Diaph inh CS – diaphorase inhibitors and chemical oxidizers, primary screen, counter-screen for diaphorase-coupled primary assays, biochemical, uHTS, resorufin fluorescence | 190,000 compounds, 0.69% hits | inhibition, % at 20 µM | diaphorase resazurin-to-resorufin fluorescence, NADH, 16 min; bacterial (C. kluyveri) enzyme, not human;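 active = primary screen inhibition at 20 µM above a set limit, cut at about 50% in these data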;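 note: plate controls were DMSO with full reaction for no effect and wells lacking NADH for full effect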
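controls = No-NADH positive control and DMSO neutral control | system = Clostridium kluyveri diaphorase enzyme | timing = reaction incubation of 16 min at room temperature | signal = resorufin fluorescence 544/590 nm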
PMI act satM6P – human PMI activators, high substrate, primary screen, biochemical, fluorescence intensity, near-saturating mannose 6-phosphate; Mannose-6-phosphate isomerase (Homo sapiens), P34949; coupled PMI enzyme assay, resazurin fluorescence, 20 min; stronger effect = higher value; 1 = untreated enzyme, 0 = substrate-free blank; activation factor at 20 µM; 190,000 compounds, 0.34% hits; AID 1216, 2008;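 active = activation factor of 2 or more at 20 µM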
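Test system: human phosphomannose isomerase with PGI, G6PDH, diaphorase coupling enzymes; amount: 15 ng/mL PMI; incubation: enzyme reaction with compound 20 min at room temperature; technique: resorufin fluorescence (Ex 544/Em 590 nm) from resazurin via diaphorase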
G6PDH counter-2 – Leuconostoc G6PDH inhibition, confirmation, counter-screen for TbHK1 inhibitor project, biochemical, DPI cherry-picked compounds, single concentration. 210 compounds, 7% hits. inhibition, % at 10 µM. AID 2516, 2010. purified G6PDH, NADH absorbance, 1 h. shares compounds with TbHK1 inh;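 active = at least 50% inhibition in the glucose-6-phosphate dehydrogenase coupled counterscreen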
TbHK1 confirm – TbHK1 inhibitor retest, confirmation, biochemical, DPI cherry-picked primary actives; shares compounds with TbHK1 inh; recombinant TbHK1, G6PDH-coupled NADH A340 absorbance; inhibition, % at 10 µM; 210 compounds, 10% hits; AID 2560, 2010;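 active = inhibition of at least 50% in both of the two screening runs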;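 note: 0% and 100% set by the maximum and minimum signal control wells on each plate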
Starred values were filed as active, the others as inactive; nt = no result shown.

SMILES | G6PDH counter-1 | TbHK1 inh | PMI act | Diaph act CS | Diaph inh CS | PMI act satM6P | G6PDH counter-2 | TbHK1 confirm
N#CCC(=O)Nn1c(=S)[nH]c2ccccc2c1=O | 13 | -2 | 0.9 | 0.9 | 10 | 0.9 | nt | nt
CCCCOc1ccc(C(=O)NNC(=S)NC(=O)CC)cc1 | -14 | 58* | 1.1 | 0.9 | 5 | 1.2 | -19 | -9
Cc1ccc(NC(=O)c2ccc(F)cc2F)cc1NS(C)(=O)=O | nt | -4 | nt | nt | nt | nt | nt | nt
Nc1ccc2c(c1)N=[N+]([O-])c1cc(N)ccc1C2 | nt | -22 | nt | nt | nt | nt | nt | nt
COc1ccc(-c2nc(C3CCCCC3)no2)cc1OC | -4 | 64* | 1 | 0.8 | 20 | 0.9 | -12 | -5
CC1(C)CC2CC(C)(CN2/C=N/c2sc3c(c2C#N)CC(C)(C)NC3(C)C)C1 (configuration not stated) | nt | -29 | nt | nt | nt | nt | nt | nt
CCN(C(=O)C(C)Cl)c1ccccc1 (configuration not stated) | 2 | 3 | 1 | 1 | -2 | 1 | nt | nt
Cc1ccc(N2C(=O)CSC2c2cccnc2)cc1F (configuration not stated) | 2 | 55* | 1.1 | 1 | 0 | 1 | -2 | 2
O=C1CC(C(=O)NCc2ccccc2)C2(CCCC2)O1 (configuration not stated) | 5 | 55* | 1 | 1 | -1 | 1.1 | 1 | 2
Cc1ccc2c(c1)N(CC(=O)NC1CCC(C)CC1)C(=O)CO2 (configuration not stated) | 6 | 21 | 1 | 0.9 | 11 | 1 | nt | nt
CCN1/C(=C/C=C/c2oc3ccc4ccccc4c3[n+]2CC)Oc2ccc3ccccc3c21 | 2 | 100* | 0.9 | 1.2 | -25 | 0.9 | 132* | 85*
CC[n+]1c(/C=C/N(C)c2ccccc2)oc2ccc(Cl)cc21 | 1 | -48 | 0.8 | 0.8 | 25 | 0.5 | nt | nt
COc1ccc(CNC2=CC(=O)CC(C)(C)C2)cc1 | 11 | 57* | 1.1 | 1 | -2 | 1.1 | -2 | -3
CN=c1scc(-c2cccs2)n1/N=C/c1ccccc1O | -2 | 23 | 0.9 | 0.8 | 19 | 0.9 | nt | nt
Cn1c(CO)cnc1-c1ccccc1 | nt | -4 | nt | nt | nt | nt | nt | nt
C=CCNC(=O)C1CC2Cn3c(nc4cc5ccccc5cc43)C2N1C (configuration not stated) | nt | -6 | nt | nt | nt | nt | nt | nt
Cn1c(SCc2cccc(F)c2)nnc1-c1ccccn1 | -2 | 55* | 1 | 0.9 | 6 | 1 | -8 | -2
O=S(=O)(Cc1ccccc1Cl)CC(O)COc1ccccc1Cl (configuration not stated) | 6 | 53* | 0.9 | 0.8 | 21 | 0.9 | 13 | 12
CCOC(=O)c1c(C)c(C(=O)NCc2cccnc2)c(C)n1C | -1 | 63* | 1 | 1 | 1 | 1 | -2 | 1
COc1cc(/C=C2\CC/C(=C\c3cc(OC)c(OC)c(OC)c3)C2=O)cc(OC)c1OC | 2 | -4 | 1 | 0.8 | 18 | 0.9 | nt | nt
CC(=O)/C(=N/Nc1ccccc1)Sc1nnc(CCc2ccccc2)n1-c1ccccc1 | -3 | -17 | 0.9 | 0.9 | 14 | 0.9 | nt | nt
CC1(C)Cn2c(nc(=O)c3c2NCN(CCc2ccccc2)C3)S1 | 7 | -2 | 1.1 | 1.1 | -10 | 1.1 | nt | nt
O=C(Nc1ccc2c(c1)OCCO2)C1CCN(S(=O)(=O)c2cccs2)CC1 | 1 | -5 | 1 | 0.9 | 13 | 1 | nt | nt
Nc1ccc2nn(-c3cccc4ccccc34)nc2c1 | 47 | -16 | 0.6 | 0.6 | 41 | 0.4 | nt | nt
Cc1ccc(NC(=O)COC(=O)Cc2ccsc2)c(C)c1 | -1 | 6 | 0.9 | 1 | 4 | 1 | nt | nt
SMILES | G6PDH counter-1 | TbHK1 inh | PMI act | Diaph act CS | Diaph inh CS | PMI act satM6P | G6PDH counter-2 | TbHK1 confirm
CC(Sc1n[nH]c(N)n1)C(=O)Nc1ccc(Cl)cn1 (configuration not stated) | 4 | 8 | 1.2 | 1.1 | -7 | 1.1 | nt | nt
Cc1nc2nc(-c3ccccc3)cc(=O)n2[nH]1 | 12 | 55* | 1.1 | 0.9 | 7 | 1.2 | -3 | 1
O=C(NCCN1CCOCC1)c1ccncc1 | -2 | -2 | 0.9 | 0.8 | 16 | 1 | nt | nt
Nn1cc(-c2ccccc2)nc1SCC(=O)N1CCN(S(=O)(=O)c2ccc(Cl)cc2)CC1 | 3 | -2 | 1 | 0.5 | 54* | 1 | nt | nt
CCCCc1oc2ccccc2c1C(=O)c1cc(I)c(OCCN(CC)CC)c(I)c1 | 7 | 63* | 1.1 | 1 | -1 | 1.2 | 8 | 6
Cc1ccc(Cn2c(-n3nc(C)cc3C)nc3c2c(=O)[nH]c(=O)n3C)cc1 | 0 | 56* | 1 | 0.9 | 13 | 1 | -11 | 0
O=C(O)c1ccccc1N/N=C/c1c(Sc2nnnn2-c2ccccc2)nc2ccccn2c1=O | nt | -8 | nt | nt | nt | nt | nt | nt
COc1ccc(CCCC(=O)N/N=C/c2cccc(OC)c2O)cc1C | 6 | 63* | 1 | 0.8 | 24 | 1 | -9 | 6
Cc1ccc2c(c1)N(CC(=O)NC1CCCc3ccccc31)C(=O)CO2 (configuration not stated) | -3 | 66* | 1 | 0.9 | 8 | 1 | 1 | -1
C/C(Cl)=C/Cn1c(=O)c2c(nc(Br)n2Cc2ccccc2)n(C)c1=O | 22 | 58* | 1.1 | 0.9 | 12 | 1 | -5 | 4
COc1cccc(C(=O)N2CCSC2=S)c1 | 0 | 57* | 1 | 1 | 5 | 1.1 | -18 | -6
O=C(O)CCN=C1CCCc2ccccc2N1 | 17 | 54* | 0.9 | 1 | 1 | 0.9 | -1 | 4
Cc1ccc(C(C)C)c(OCC(=O)N/N=C/c2cccn2C)c1 | nt | -27 | nt | nt | nt | nt | nt | nt
